Source: PubChem BioAssay (several laboratories)
Jurkat tox 60K – reduces viability or proliferation of Jurkat cells; AID 463; Jurkat E6.1 viability, ATP luminescence, 48 h; inhibition, % at 4 µM; 56,000 compounds, 1.2% hits;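 active = inhibition above the mean inhibition of all tested compounds plus 3 SD, cut at about 28% in these data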
HUVEC inhibit – human endothelial cell proliferation inhibition; HUVEC proliferation, CellTiter-Glo luminescence, 72 h; hits give low values; viability, % at 10 µM (by protocol); 86,000 compounds, 1.1% hits; AID 648;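 active = viability at or below 30%; inactive = viability above 30%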;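 note: 100% = median luminescence of DMSO-only cell control wells on each plate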
tolC growth inh – growth inhibitors of E. coli BW25113 tolC mutant. OD615. growth inhibition, % at 10 µM (by protocol). 65,000 compounds, 2.2% hits;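 active = growth inhibition at or above a cutoff equal to the mean over every tested compound plus 3 SD, cut at about 60% in these data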;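 note: growth measured after 20 h incubation at 37 °C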
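test system = E. coli BW25113 ΔtolC::kan bacteria | medium = LB with kanamycin 50 µg/mL | signal = OD at 615 nm | schedule = 37 °C, 20 h exposure | evaluation = % inhibition of E. coli growth | compound dosing = one dose of 10 µM final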
H69AR growth 86K – blocks growth of human H69AR lung tumor cells | 85,000 compounds, 6% hits | viability, % at 10 µM | H69AR lung tumor viability, ATP luminescence, 72 h; hits give low values;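 active = viability at or below 40%; inactive = viability above 40%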;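 note: multidrug resistant small cell line overexpressing MRP-1 efflux transporter; 100% = mean luminescence of untreated control wells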
Fibroblast inh – blocks proliferation of human lung fibroblasts; viability, % at 10 µM; LL 47 human lung fibroblast viability, ATP luminescence; hits give low values; 85,000 compounds, 1.1% hits; AID 719;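 active = viability at or below 50% in the single dose screen; inactive = viability above 50%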;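 note: compound exposure lasted 72 h before the ATP readout; 100% = median luminescence of untreated cell-only wells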
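Signal: luminescent ATP detection, CellTiter-Glo; assay system: LL 47 human lung fibroblasts; input: 1,150 cells/well; incubation: overnight cell rest, 72 h compound treatment at 37 °C; measure: % viability versus median cells-only luminescence; medium: IMEM growth medium with 15% fetal bovine serum; dosing: compound addition at 0.1% DMSO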
E coli WT exp – E. coli BW25113 growth inhibition, expanded screen | 98,000 compounds, 0.15% hits | growth inhibition, % at 100 µM | OD600 absorbance | AID 710;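 active = growth inhibition above about 50% at one test dose, limit read from the data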;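 note: growth measured after 20 h incubation at 37 °C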
Starred values were filed as active, the others as inactive; . = no result shown. Compounds with a hit are over-represented: about 6.4% of the library has one in this group of screens.

SMILES | Jurkat tox 60K | HUVEC inhibit | tolC growth inh | H69AR growth 86K | Fibroblast inh | E coli WT exp
Cc1ccc(C(=O)c2oc3nc(C)cc(C)c3c2N)cc1 | . | 94 | . | 57 | 88 | -2
Cc1sc(NC(=O)c2ccco2)c(C(c2cccnc2)N2CCN(c3ccc(F)cc3)CC2)c1C (stereo not drawn) | 35* | 73 | 13 | 46 | 75 | -12
CC(=O)c1cc(F)c(N2CCN(C(=O)c3ccco3)CC2)cc1C | 5 | 111 | 19 | 99 | 106 | -4
Cc1cc(N2C(=O)C(=O)/C(=C(/O)c3ccc(F)cc3)C2c2cccc(Br)c2)no1 (stereo not drawn) | . | 86 | 9 | 76 | 101 | -1
Cc1ccc2nc(NC(=O)CSc3ncnc4c3oc3ccccc34)sc2c1 | . | 35 | . | 26* | 92 | -6
CCOC(=O)c1c(C)[nH]c(C(=O)C(C)OC(=O)c2cccc(OCc3c(C)noc3C)c2)c1C (stereo not drawn) | 4 | 83 | 43 | 81 | 98 | -18
Cc1cc(C)n(-c2nc(SCC(=O)NCC3CCCO3)c3c4c(sc3n2)CCCC4)n1 (stereo not drawn) | 12 | 70 | 5 | 71 | 76 | .
Cc1c(C(=O)Nc2ccc3c(c2)OCCO3)sc2nc(-c3ccccc3)cn12 | 20 | 51 | 46 | 38* | 85 | .
Cn1c(-c2ccc(C=O)s2)nc2c3ccccc3c3ccccc3c21 | . | 60 | . | 18* | 89 | -7
COc1ccc2c(c1OC)C(=O)N1c3ccccc3C(=O)N(c3ccccc3)C21 (stereo not drawn) | . | 68 | 8 | 1.0* | 93 | 0
COCCNC(=O)C1CC(c2cccc(OC)c2)=NO1 (stereo not drawn) | 8 | 99 | -15 | 92 | 97 | 6
COc1cc2c(C(=O)NCc3ccc4c(c3)OCO4)cn(CC(C)C)c(=O)c2cc1OC | -5 | 68 | -9 | 85 | 42* | -5
C/C(Cl)=C/Cn1c(N2CCCC2)nc2c1c(=O)n(C)c(=O)n2C | -1 | 92 | -5 | 33* | 86 | -11
O=C(Nc1ccc2nc(-c3cccnc3)[nH]c2c1)c1ccccc1F | . | 94 | . | 34* | 109 | 5
Cc1ccc(CNC(=O)CSc2c3c(nc4ccc(Cl)cc24)CCCC3)o1 | . | 74 | . | 15* | 77 | -9
Cc1cc(/C=N/n2cnnc2)c(C)n1-c1ccc(OCc2ccc(Cl)cc2)cc1 | . | 64 | . | 5.8* | 82 | -8
CN(CC(=O)NCc1ccncc1)S(=O)(=O)c1ccc(F)cc1 | . | 103 | . | 91 | 101 | 3
Cc1cc2nc(CCN3CCOCC3)n(S(=O)(=O)c3ccc(C(C)(C)C)cc3)c2cc1C | . | 86 | . | 85 | 88 | .
O=C(CN1C(=O)COc2ccccc21)N1CCCc2ccccc21 | -1 | 101 | -16 | 98 | 98 | 5
O=C(CC1c2ccccc2Oc2ccccc21)N1CCN(c2ccccn2)CC1 | 1 | 97 | 40 | 38* | 110 | -7
O=C(CCl)Nc1cccc(-c2cnc3ccccc3n2)c1 | . | 4.1* | . | 1.5* | 2.7* | -4
CCOC(=O)C1=C(C)NC2=C(C(=O)CCC2)C1c1cccs1 (stereo not drawn) | -3 | 96 | 11 | 90 | 106 | -8
CN(C)/C=C(\C=N\OCc1ccc(Cl)cc1Cl)C(=O)Nc1ccc(Cl)c(Cl)c1 | . | . | . | . | . | -10
COc1ccccc1N1CCN(C(=O)c2cc(-c3ccc(Cl)cc3)on2)CC1 | 3 | 104 | 54 | 92 | 102 | -5
COc1cc(C(c2nnnn2C(C)(C)C)N2CCN(c3nc4ccccc4s3)CC2)ccc1O (stereo not drawn) | -2 | 96 | 3 | 9.0* | 84 | 0
SMILES | Jurkat tox 60K | HUVEC inhibit | tolC growth inh | H69AR growth 86K | Fibroblast inh | E coli WT exp
Cc1ccc(S(=O)(=O)Nc2cccc(-c3cn4ccsc4n3)c2)cc1 | 20 | 70 | 83* | 30* | 88 | -2
C=CCn1c(SCC(=O)NC(=O)NCc2ccco2)nc2sc(C)c(C)c2c1=O | 0 | 57 | -10 | 11* | 52 | -4
CCn1c(COc2ccccc2)nnc1SCC(=O)Nc1cc(C)ccc1OC | . | 110 | . | 91 | 100 | -4
CCOC(=O)C1=C(c2ccccc2)Nc2ncnn2C1c1cc(OC)ccc1OC (stereo not drawn) | 5 | 100 | 6 | 39* | 101 | -1
CCOc1ccc2nc(NCCNC(=O)Nc3cccc(C)c3)c(C#N)cc2c1 | 0 | 48 | . | 96 | 86 | -1
CCC(=O)c1cc(F)c(N2CCN(S(=O)(=O)c3ccc(C)cc3)CC2)cc1C | -4 | 88 | 23 | 93 | 102 | -7
O=C(NC1CCCC1)C(c1cccs1)N(CC1CCCO1)C(=O)Cc1cccs1 (stereo not drawn) | 9 | 88 | 15 | 87 | 94 | 2
CC(=O)NC(NC(=S)Nc1ccc(N=Nc2ccccc2)cc1)C(Cl)(Cl)Cl (stereo not drawn) | . | . | . | . | . | -7
O=C(OCC(=O)N1CCN(C(=O)c2ccco2)CC1)c1ccccc1C(=O)c1ccccc1 | -5 | 100 | 0 | 83 | 95 | -3
Cc1csc2nc(CNS(=O)(=O)c3cccnc3)cn12 | 6 | 93 | -12 | 93 | 94 | .
O=C(Nc1ccc(-c2nc3ccccc3o2)cc1)c1ccc(N2C(=O)C3C4C=CC(C4)C3C2=O)cc1 (stereo not drawn) | . | 32 | . | 15* | 74 | -11
Cc1cc(N2CCN(C(c3ccccc3)c3ccccc3)CC2)n2ncnc2n1 | -2 | 97 | 82* | 79 | 106 | 1
CC(NCCC(c1ccccc1)c1ccccc1)c1ccccc1 (stereo not drawn) | . | 26* | 16 | 0.2* | 2.7* | .
O=C(CSCc1ccc(Cl)cc1)NCc1ccc2c(c1)OCO2 | . | 77 | . | 108 | 109 | 13
COCCSc1nc2c(c(=O)[nH]c(=O)n2C)n1CCC(C)C | -7 | 102 | -1 | 70 | 99 | 4
COc1ccc(OC)c(S(=O)(=O)Nc2ccc(Oc3ccccc3)cc2)c1 | . | 91 | . | 94 | 92 | -5
COc1cc(C2C(C#N)=C(N)Oc3cc(N(C)C)ccc32)cc2c1OCO2 (stereo not drawn) | 15 | 53 | 40 | 27* | 51 | 4
CC1CCCC(n2c(=S)[nH]c3ccccc3c2=O)C1C (stereo not drawn) | . | 72 | . | 22* | 90 | -8
CCc1ccc2[nH]c(=O)c(CN(Cc3ccco3)S(=O)(=O)c3ccc4c(c3)OCCO4)cc2c1 | -4 | 71 | -18 | 23* | 73 | -10
O=c1[nH]c(N2CCN(c3ccccc3)CC2)nc2c1CCCC2 | . | 77 | . | 21* | 100 | -5
CC(=O)C1=C(C)OC(N)=C(C#N)C1c1cc2cccc(C)c2nc1Cl (stereo not drawn) | . | . | . | . | . | 5
Fc1ccc(CSc2nsc(SCc3ccc(F)cc3)n2)cc1 | . | 100 | . | 90 | 88 | 7
COc1cccc(Cn2c(-c3nonc3N)nc3ccccc32)c1 | 81* | 65 | -33 | 24* | 51 | -9
Cn1c(C(=O)NCc2cccs2)cc2oc3ccccc3c21 | 29* | . | 1 | . | . | -12
